# ChEMBL document CHEMBL1153726, “Synthesis and anticancer activity of sclerophytin-inspired hydroisobenzofurans” (Bioorg Med Chem Lett, 2009)
# Key:
# Type in all cases: functional
# [1] = system: PC-3; assay: Growth inhibition of human PC3 cells at 100 nM after 96 hrs by MTT assay; design: scale not given: the % may be the effect or the level left
# [2] = system: BT-549; assay: Growth inhibition of human BT549 cells after 96 hrs by MTT assay; details: BT-549, 96 h
# [3] = system: SF-295; assay: Growth inhibition of human SF295 cells at 1 nM after 96 hrs by MTT assay; design: scale not given: the % may be the effect or the level left
# [4] = system: SNB-19; assay: Growth inhibition of human SNB19 cells after 96 hrs by MTT assay; details: SNB-19, 96 h
# Outline: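 Tested in the NCI 60-cell-line panel in five-dose format; GI50 and LC50 values reported for each cell line.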
# [5] = system: HCT-15; assay: Growth inhibition of human HCT15 cells at 10 nM after 96 hrs by MTT assay; design: scale not given: the % may be the effect or the level left
# [6] = Growth inhibition of human RPMI8266 cells at 10 uM after 96 hrs by MTT assay; design: scale not given: the % may be the effect or the level left
# [7] = system: HL-60(TB); assay: Growth inhibition of human HL-60(TB) cells at 10 nM after 96 hrs by MTT assay; design: scale not given: the % may be the effect or the level left
# [8] = system: SN12C; assay: Growth inhibition of human SN12C cells at 1 uM after 96 hrs by MTT assay; design: scale not given: the % may be the effect or the level left
# [9] = system: SK-MEL-2; assay: Growth inhibition of human SK-MEL-2 cells at 100 nM after 96 hrs by MTT assay; design: scale not given: the % may be the effect or the level left
# [10] = system: CAKI-1; assay: Growth inhibition of human Caki1 cells at 10 nM after 96 hrs by MTT assay; design: scale not given: the % may be the effect or the level left
# [11] = system: SK-MEL-28; assay: Growth inhibition of human SK-MEL-28 cells at 1 uM after 96 hrs by MTT assay; design: scale not given: the % may be the effect or the level left
# [12] = system: HOP-92; assay: Growth inhibition of human HOP92 cells at 1 uM after 96 hrs by MTT assay; design: scale not given: the % may be the effect or the level left
# [13] = system: MOLT-4; assay: Growth inhibition of human MOLT4 cells at 1 nM after 96 hrs by MTT assay; design: scale not given: the % may be the effect or the level left
# [14] = system: MCF7; assay: Growth inhibition of human MCF7 cells at 1 nM after 96 hrs by MTT assay; design: scale not given: the % may be the effect or the level left
# [15] = system: A498; assay: Growth inhibition of human A498 cells at 1 uM after 96 hrs by MTT assay; design: scale not given: the % may be the effect or the level left
# [16] = system: UACC-62; assay: Growth inhibition of human UACC62 cells at 1 nM after 96 hrs by MTT assay; design: scale not given: the % may be the effect or the level left
# [17] = system: SN12C; assay: Growth inhibition of human SN12C cells at 1 nM after 96 hrs by MTT assay; design: scale not given: the % may be the effect or the level left
# [18] = system: K562; assay: Growth inhibition of human K562 cells at 10 nM after 96 hrs by MTT assay; design: scale not given: the % may be the effect or the level left
# [19] = system: MOLT-4; assay: Growth inhibition of human MOLT4 cells at 10 nM after 96 hrs by MTT assay; design: scale not given: the % may be the effect or the level left
# [20] = system: T47D; assay: Growth inhibition of human T47D cells at 1 nM after 96 hrs by MTT assay; design: scale not given: the % may be the effect or the level left
# [21] = system: 786-0; assay: Growth inhibition of human 786-0 cells at 1 uM after 96 hrs by MTT assay; design: scale not given: the % may be the effect or the level left
# [22] = system: SK-MEL-2; assay: Growth inhibition of human SK-MEL-2 cells at 1 uM after 96 hrs by MTT assay; design: scale not given: the % may be the effect or the level left
# [23] = system: DU-145; assay: Growth inhibition of human DU145 cells at 100 nM after 96 hrs by MTT assay; design: scale not given: the % may be the effect or the level left
# [24] = system: HL-60(TB); assay: Growth inhibition of human HL-60(TB) cells at 100 nM after 96 hrs by MTT assay; design: scale not given: the % may be the effect or the level left
# [25] = system: SNB-75; assay: Growth inhibition of human SNB75 cells at 10 nM after 96 hrs by MTT assay; design: scale not given: the % may be the effect or the level left
# [26] = read-out: LC50 (the source's name)
# [27] = read-out: Log10GI50 (converted)
# [28] = read-out: Log10LC50 (converted)
smiles,measurement,setting,value
C=C(C)[C@H]1CC=C(C)C2=CO[C@@H](c3ccccc3F)[C@@H]21,Activity,[1],70%
same,GI50,[2]; read-out: GI50,1720 nM
same,CC50,[2]; [26],34 µM
same,GI50,[2]; [27],1700 nM
same,CC50,[2]; [28],33.9 µM
same,TGI,[2]; read-out: Log10TGI (converted),8.32 µM
same,TGI,[2]; read-out: TGI,8.37 µM
same,Activity,[3],96%
same,GI50,[4]; read-out: GI50,10.7 µM
same,CC50,[4]; [26],47.4 µM
same,GI50,[4]; [27],10.7 µM
same,CC50,[4]; [28],47.9 µM
same,TGI,[4]; read-out: Log10TGI (converted),22.4 µM
same,TGI,[4]; read-out: TGI,22.5 µM
same,Activity,[5],95%
same,Activity,[6],18.49%
same,Activity,[7],104%
same,Activity,[8],44%
same,Activity,[9],76%
same,Activity,[10],93%
same,Activity,[11],53%
same,Activity,[12],-14%
same,Activity,[13],106%
same,Activity,[14],93%
same,Activity,[15],-16%
same,Activity,[16],88%
same,Activity,[17],85%
same,Activity,[18],95%
same,Activity,[19],100%
same,Activity,[20],98%
same,Activity,[21],48%
same,Activity,[22],31%
same,Activity,[23],87%
same,Activity,[24],92%
same,Activity,[25],81%
